# The source made the active and inactive calls. No cut-off for these calls is given here.
# What was measured:
# A549 [1] = experiment: Induction of apoptosis in human A549 cells assessed as intraneucleosomal DNA fragmentation at 6.5 uM after 24 to 48 hrs by agarose gel electrophoresis technique; type: functional, cell-based
# In short: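 After 24 h and 48 h at 6.5 µM, A549 cells were pelleted, washed in PBS and lysed. The supernatant was treated with SDS and RNase A for 2 h at 56 °C, then proteinase K. DNA was precipitated with ammonium acetate and ice-cold ethanol at −80 °C for 1 h, washed in 80% ethanol, dissolved in TE, and run on 2% agarose gel.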
# A549 [2] = experiment: Induction of apoptosis in human A549 cells assessed as apoptotic bodies formation at 6.5 uM after 24 to 48 hrs by Hoechst 33342 staining; type: functional, cell-based
# In short: (§1)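 A549 cells were grown 24 h on coverslips at 10,000 cells, then exposed to 6.5 µM for 24 h and 48 h, with 0.001% DMSO vehicle controls. Hoechst 33342 (0.5 µg/mL) with 4% paraformaldehyde was applied for 30 min at 37 °C. Random fields were examined by fluorescence microscopy, scoring relative fluorescence and nuclear fragmentation.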
# A549 [3] = experiment: Induction of apoptosis in human A549 cells assessed as cytoplasmic condensation at 6.5 uM after 24 to 48 hrs by Hoechst 33342 staining; type: functional, cell-based; in short: as §1
# A549 [4] = experiment: Induction of cell cycle arrest in human A549 cells assessed as accumulation at sub G1 phase at 6.5 uM after 24 hrs by propidium iodide staining-based FACS analysis (reference value: 1.02 %); type: functional
# In short: (§2)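 A549 cells (1 × 10^6) in six-well plates received 6.5 µM (final) for 24 h or 48 h. Floating and adherent cells were fixed in 70% ethanol, washed in PBS, then stained for 20 min with 50 µg/mL propidium iodide in hypotonic citrate/Triton X-100 buffer with DNase-free RNase A. Cells were analysed by FACS.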
# A549 [5] = experiment: Induction of cell cycle arrest in human A549 cells assessed as accumulation at G2/M phase at 6.5 uM after 24 hrs by propidium iodide staining-based FACS analysis (reference value: 20.92 %); type: functional; in short: as §2
# A549 [6] = experiment: Induction of cell cycle arrest in human A549 cells assessed as accumulation at sub G1 phase at 6.5 uM after 48 hrs by propidium iodide staining-based FACS analysis (reference value: 1.02 %); type: functional; in short: as §2
# A549 [7] = experiment: Induction of apoptosis in human A549 cells assessed as viable cells at 6.5 uM after 24 hrs using Annexin V-FITC and PI staining by flow cytometry (reference value: 11.1 %); type: functional; details: A549, 24 h, read-out: Activity
# A549 [8] = experiment: Induction of apoptosis in human A549 cells assessed as apoptotic cells at 6.5 uM after 24 hrs using Annexin V-FITC and PI staining by flow cytometry (reference value: 2.6 %); type: functional
# A549 [9] = experiment: Induction of apoptosis in human A549 cells assessed as late apoptotic cells at 6.5 uM after 24 hrs using Annexin V-FITC and PI staining by flow cytometry (reference value: 85.7 %); type: functional
# A549 [10] = experiment: Induction of apoptosis in human A549 cells assessed as pre-necrotic cells at 6.5 uM after 24 hrs using Annexin V-FITC and PI staining by flow cytometry (reference value: 0.5 %); type: functional
# A549 [11] = experiment: Induction of apoptosis in human A549 cells assessed as viable cells at 6.5 uM after 48 hrs using Annexin V-FITC and PI staining by flow cytometry (reference value: 11.1 %); type: functional; details: A549, 48 h, read-out: Activity
# A549 [12] = experiment: Induction of apoptosis in human A549 cells assessed as late apoptotic cells at 6.5 uM after 48 hrs using Annexin V-FITC and PI staining by flow cytometry (reference value: 85.7 %); type: functional
# A549 [13] = experiment: Induction of apoptosis in human A549 cells assessed as pre-necrotic cells at 6.5 uM after 48 hrs using Annexin V-FITC and PI staining by flow cytometry (reference value: 0.5 %); type: functional
# SR = experiment: Cytotoxicity against human SR cells; type: functional
# In short: (§3)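 NCI 60-cell-line panel protocol. Primary screen used a single 10^-5 M concentration with 48 h incubation, and percent growth was read against untreated cells by sulforhodamine B protein staining. The five-dose follow-up used a DMSO solution at five 10-fold dilutions from 10^-4 to 10^-8 M.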
# HOP-62 = experiment: Cytotoxicity against human HOP62 cells; type: functional
# In short: (§4)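 NCI 60-cell panel second-stage testing by NCI standard procedures. Compound was dissolved in DMSO and tested at five 10-fold dilutions: 10^-4, 10^-5, 10^-6, 10^-7 and 10^-8 M.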
# NCI-H23 = experiment: Cytotoxicity against human NCI-H23 cells; type: functional; in short: as §4
# HCT-116 = experiment: Cytotoxicity against human HCT116 cells; type: functional; in short: as §4
# HCT-15 = experiment: Cytotoxicity against human HCT15 cells; type: functional; in short: as §4
# HT-29 = experiment: Cytotoxicity against human HT-29 cells; type: functional; in short: as §4
# SW-620 = experiment: Cytotoxicity against human SW620 cells; type: functional; in short: as §3
# SF-268 = experiment: Cytotoxicity against human SF268 cells; type: functional; in short: as §4
# SNB-19 = experiment: Cytotoxicity against human SNB19 cells; type: functional; in short: as §3
# U-251 = experiment: Cytotoxicity against human U251 cells; type: functional; in short: as §3
# Malme-3M = experiment: Cytotoxicity against human MALME-3M cells; type: functional; in short: as §4
# SK-MEL-28 = experiment: Cytotoxicity against human SK-MEL-28 cells; type: functional; in short: as §3
# LOX IMVI = experiment: Cytotoxicity against human LOXIMVI cells; type: functional; in short: as §4
# SK-MEL-5 = experiment: Cytotoxicity against human SK-MEL-5 cells; type: functional; in short: as §3
# UACC-257 = experiment: Cytotoxicity against human UACC257 cells; type: functional; in short: as §3
# UACC-62 = experiment: Cytotoxicity against human UACC62 cells; type: functional; in short: as §3
# MDA-MB-435 = experiment: Cytotoxicity against human MDA-MB-435 cells; type: functional; in short: as §4
# OVCAR-4 = experiment: Cytotoxicity against human OVCAR4 cells; type: functional; in short: as §4
# OVCAR-8 = experiment: Cytotoxicity against human OVCAR8 cells; type: functional; in short: as §4
# SK-OV-3 = experiment: Cytotoxicity against human SKOV3 cells; type: functional; in short: as §3
# A498 = experiment: Cytotoxicity against human A498 cells; type: functional; in short: as §4
# ACHN = experiment: Cytotoxicity against human ACHN cells; type: functional; in short: as §4
# RXF 393 = experiment: Cytotoxicity against human RXF393 cells; type: functional; in short: as §4
# UO-31 = experiment: Cytotoxicity against human UO31 cells; type: functional; in short: as §3
# MDA-MB-231 = experiment: Cytotoxicity against human MDA-MB-231 cells; type: functional; in short: as §4
# T47D = experiment: Cytotoxicity against human T47D cells; type: functional; in short: as §3
# MDA-MB-468 = experiment: Cytotoxicity against human MDA-MB-468 cells; type: functional; in short: as §4
# SNB-75 = experiment: Anticancer activity against human SNB75 cells assessed as mean cell growth at 10^-5 M after 48 hrs by SRB assay; type: functional
# In short: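 NCI-60 primary screen run to the US NCI protocol. Compound added at a single concentration of 10^-5 M and cultures incubated 48 h. The end point was sulforhodamine B (SRB) protein staining, reported as percent growth of treated cells relative to untreated control cells.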
compound,measurement,setting,value
O=C1Nc2ccccc2/C1=C\c1nc(-c2ccccc2F)n2ccccc12,Activity,A549 [1],Active
same,Activity,A549 [2],Active
same,Activity,A549 [3],Active
same,Activity,A549 [4],1.19%
same,Activity,A549 [5],17.46%
same,Activity,A549 [6],6.56%
same,viability at 6.5 µM,A549 [7],31.2%
same,Activity,A549 [8],61.5%
same,Activity,A549 [9],7.2%
same,Activity,A549 [10],0.1%
same,viability at 6.5 µM,A549 [11],8.3%
same,Activity,A549 [12],3.4%
same,Activity,A549 [13],0.9%
same,GI50,SR,11 µM
same,GI50,HOP-62,2.37 µM
same,GI50,NCI-H23,4.55 µM
same,GI50,HCT-116,1.97 µM
same,GI50,HCT-15,13 µM
same,GI50,HT-29,3.5 µM
same,GI50,SW-620,3.97 µM
same,GI50,SF-268,4.65 µM
same,GI50,SNB-19,4.7 µM
same,GI50,U-251,2.57 µM
same,GI50,Malme-3M,3.07 µM
same,GI50,SK-MEL-28,3.71 µM
same,GI50,LOX IMVI,4.15 µM
same,GI50,SK-MEL-5,2.8 µM
same,GI50,UACC-257,5.2 µM
same,GI50,UACC-62,6.32 µM
same,GI50,MDA-MB-435,3.95 µM
same,GI50,OVCAR-4,1.81 µM
same,GI50,OVCAR-8,2.49 µM
same,GI50,SK-OV-3,3.46 µM
same,GI50,A498,2.81 µM
same,GI50,ACHN,3.3 µM
same,GI50,RXF 393,3.41 µM
same,GI50,UO-31,2.12 µM
same,GI50,MDA-MB-231,2.27 µM
same,GI50,T47D,2.36 µM
same,GI50,MDA-MB-468,1.54 µM
same,Activity,SNB-75,18.49%

# Reference: ChEMBL document CHEMBL1799966, “Synthesis and anticancer activity of oxindole derived imidazo[1,5-a]pyrazines” (Eur J Med Chem, 2011)
